Measured values: ChEMBL document CHEMBL4715845, “Conjugable A adenosine receptor antagonists for the development of functionalized ligands and their use in fluorescent probes” (Eur J Med Chem, 2020)

Legend:
Homo sapiens [1] = species: Homo sapiens; assay: Selectivity ratio of Ki for displacement of [3H]R-PIA from recombinant human A1AR expressed in CHO cell membranes to Ki for displacement of [3H]CGS21680 from recombinant human A2AAR expressed in HEK293 cell membranes
Homo sapiens [2] = species: Homo sapiens; assay: Selectivity ratio of Ki for displacement of [3H]R-PIA from recombinant human A1AR expressed in CHO cell membranes to Ki for displacement of [125I]AB-MEC from recombinant human A3R expressed in CHO cell membranes
Homo sapiens [3] = species: Homo sapiens; assay: Selectivity ratio of Ki for displacement of [3H]CGS21680 from recombinant human A2AAR expressed in HEK293 cell membranes to Ki for displacement of [125I]AB-MEC from recombinant human A3R expressed in CHO cell membranes
[4] = target: T1, Adenosine receptor A1 (Homo sapiens) (UniProt P30542); assay: Displacement of [3H]R-PIA from recombinant human A1AR expressed in CHO cell membranes at 10 uM relative to control
T1 sequence (whole entry): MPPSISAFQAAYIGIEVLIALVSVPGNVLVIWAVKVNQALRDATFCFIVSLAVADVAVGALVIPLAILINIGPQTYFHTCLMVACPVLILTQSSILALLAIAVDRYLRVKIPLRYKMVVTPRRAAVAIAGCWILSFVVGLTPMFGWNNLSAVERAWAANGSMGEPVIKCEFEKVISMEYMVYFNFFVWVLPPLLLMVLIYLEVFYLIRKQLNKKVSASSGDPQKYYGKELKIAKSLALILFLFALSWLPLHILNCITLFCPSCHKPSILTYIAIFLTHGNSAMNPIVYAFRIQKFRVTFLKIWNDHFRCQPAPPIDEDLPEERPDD
Method in brief: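 [3H]R-PIA competition at membranes of CHO cells expressing recombinant human A1AR, with test compound at a single concentration of 10 μM. Adenosine deaminase (3 units/mL) present in the 30 min, 30 °C preincubation and during incubation. Final DMSO ≤2%. Bound radioligand collected on GF/B filters. Reported as % inhibition of specific binding.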

| inhibition [4] [%] | SMILES | Ratio Ki (Homo sapiens [1]) | Ratio Ki (Homo sapiens [2]) | Ratio Ki (Homo sapiens [3]) |
| --- | --- | --- | --- | --- |
| 4 | Cn1cc2c(nc(NC(=O)Nc3ccc(CC(=O)O)cc3)n3nc(-c4ccco4)nc23)n1 | > 10 | > 78 | 7.8 |
| – | Cn1cc2c(nc(NC(=O)CCCc3cn(CCCCCCNC(=O)c4ccc(-c5c6ccc(=N)c(S(=O)(=O)O)c-6oc6c(S(=O)(=O)O)c(N)ccc56)c(C(=O)O)c4)nn3)n3nc(-c4ccco4)nc23)n1 | – | – | 2.83 |
